Laboratory results: ChEMBL document CHEMBL1142368, “The discovery of adamantyl-derived, inhaled, long acting beta(2)-adrenoreceptor agonists” (Bioorg Med Chem Lett, 2008)

How the values were obtained:
[1] = organism: Homo sapiens; experiment: Selectivity for human recombinant adrenergic beta2 receptor over human recombinant adrenergic beta-1 receptor
In short: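 Cell-based functional agonist assay using recombinant human β2 receptor expressed in CHO cells, compared against human β1 receptor.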

[2] = Metabolic stability in human liver microsomes; format: ADME, Microsome; conditions: read-out: Stability
[3] = Distribution coefficient, log D of the compound; format: physicochemical; conditions: octanol/water
[4] = Volume of distribution in iv dosed rat; format: ADME, organism-based; conditions: in vivo
In short: (§1)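 Rats were given the compound intravenously, and volume of distribution, clearance and half life were determined from that dosing.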

[5] = Clearance in iv dosed rat; format: ADME, organism-based; conditions: in vivo; in short: as §1
[6] = Half life in iv dosed rat; format: ADME, organism-based; conditions: in vivo; in short: as §1
[7] = Oral bioavailability in rat; format: ADME, organism-based; conditions: in vivo
In short: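 Rats received the compound orally and intravenously in a crossover study.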

Row | Structure (SMILES) | Selectivity ratio [1] | half-life [2] | logD [3] | Vd [4] | clearance [5] | half-life [6] | bioavailability [7]
1 | C[C@H](Cc1cccc(CC(=O)NCC2CCCCC2)c1)NC[C@H](O)c1ccc(O)c(CO)c1 | 6790 | 3 min | 1.5 |  |  |  | 
2 | C[C@H](Cc1cccc(CC(=O)NC23CC4CC(CC(C4)C2)C3)c1)NC[C@H](O)c1ccc(O)c(CO)c1 | 2210 | 2 min | 2.1 | 14 L/kg | 103 mL/min/kg | 96 min | < 5%
3 | C[C@H](Cc1cccc(CC(=O)NCC23CC4CC(CC(C4)C2)C3)c1)NC[C@H](O)c1ccc(O)c(CO)c1 | 547 | 2 min | 2.5 |  |  |  | 
4 | C[C@H](Cc1cccc(CC(=O)NCc2ccc(Cl)c(Cl)c2)c1)NC[C@H](O)c1ccc(O)c(CO)c1 | 6340 | 4 min |  |  |  |  | 
5 | C[C@H](Cc1cccc(CC(=O)NC2CCCCCCC2)c1)NC[C@H](O)c1ccc(O)c(CO)c1 | 192 | 2 min | 1.9 |  |  |  | 
6 | C[C@H](Cc1cccc(CC(=O)NCC2CCCCCC2)c1)NC[C@H](O)c1ccc(O)c(CO)c1 | 1890 |  | 2 |  |  |  | 
7 | C[C@H](Cc1cccc(CC(=O)NC2C3CC4CC(C3)CC2C4)c1)NC[C@H](O)c1ccc(O)c(CO)c1 (stereo partly drawn) | 451 | 2 min | 2.1 |  |  |  | 
